Fibroblast inh: antiproliferative effect on LL 47 fibroblasts – human, LL 47 cells, CellTiter-Glo luminescence, primary screen | 85,000 tested, 1.1% active | LL 47 human lung fibroblast viability, ATP luminescence; active compounds read low | viability, % at 10 µM;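 active = viability at or below 50% in the single dose screen; inactive = viability above 50%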;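 note: compound exposure lasted 72 h before the ATP readout; 100% = median luminescence of untreated cell-only wells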
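Test system: LL 47 human lung fibroblasts / Quantity: 1,150 cells in each well / Medium: IMEM growth medium with 15% fetal bovine serum / Incubation: 72 h compound exposure at 37 °C after overnight plating / Detection: CellTiter-Glo luminescence measuring cellular ATP / Read-out: % viability versus median cells-only luminescence / Benchmarks: cell-only wells, no compound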
HCT116 PTEN-null: growth suppression of PTEN-null HCT116, primary screen, cell-based, CellTiter-Glo. 140,000 tested, 1.2% active. AID 827, 2007. HCT116 PTEN-null viability, 60 h; active compounds read low. viability, % at 10 µM;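 active = viability at or below a set limit, 4 SD under the median of all tested compounds, cut at about 3.7% in these data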;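 note: PTEN knockout HCT116 line with beta catenin targeted HCT116 as companion control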
HUVEC inhibit: inhibitors of HUVEC proliferation, primary screen, cell-based, 384-well; 86,000 tested, 1.1% active; AID 648, 2007; CellTiter-Glo luminescence, 72 h; active compounds read low; viability, % at 10 µM (by protocol);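 active = viability at or below 30%; inactive = viability above 30%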;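 note: 100% = median luminescence of DMSO-only cell control wells on each plate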
bCat KO growth: primary screen for growth suppressors in beta-catenin knockout HCT116 cells (colon tumor, human) | AID 818, 2007 | HCT116 beta-catenin knockout viability, CellTiter-Glo, 60 h; active compounds read low | 140,000 tested, 1.5% active | viability, % at 10 µM;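 active = viability at or under a set limit, the compound median less 4 SD, cut at about 6% in these data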;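 note: 0% = Hyamine 1622 control at 20 µM and 100% = untreated cell control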
H69AR inhibit: proliferation blockers of H69AR lung cancer cells, primary screen, cell-based, human, 86K library | H69AR lung tumor viability, ATP luminescence, 72 h; active compounds read low | viability, % at 10 µM | 85,000 tested, 6% active | AID 598, 2007;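 active = viability at or below 40%; inactive = viability above 40%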;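 note: multidrug resistant small cell line overexpressing MRP-1 efflux transporter; 100% = mean luminescence of untreated control wells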
Active calls of the source: *; . = no result shown. Many of the other results were omitted from the sample, so hits are more common in it than they were.

SMILES | Fibroblast inh | HCT116 PTEN-null | HUVEC inhibit | bCat KO growth | H69AR inhibit
Cc1ccc(NC(=O)C2CCN(S(C)(=O)=O)CC2)cc1 | 89 | 87 | 104 | 91 | 104
CO/N=C\C(=N\Nc1ccc(OC)cc1)C(=O)c1ccccc1 | 86 | 69 | 65 | 65 | 28*
CCN(CC)S(=O)(=O)c1cc([N+](=O)[O-])ccc1NNC(=O)Nc1ccc(Cl)c(Cl)c1 | 43* | 1.0* | 41 | 1.4* | 2.9*
CCCCCCn1c2c(c(=N)c3c1CCC3)CCC2 | 67 | 6 | 92 | 5.2* | 26*
Cc1csc(NC(=O)CSc2nnc(-c3ccc(S(=O)(=O)N4CCCC4)cc3)o2)n1 | 96 | 73 | 113 | 72 | 34*
Cc1ccc(-c2csc(NC(=O)C3=NN(c4ccccc4)C(=O)CC3)n2)cc1 | . | 35 | . | 41 | .
CCOc1ccc(CC(=O)Nc2c(C(N)=O)oc3ccc(Br)cc23)cc1OCC | 92 | 54 | 99 | 55 | 37*
CCOc1ccc(C(=O)Nc2ccc(NC(=O)c3ccco3)c(Cl)c2)cc1Cl | 66 | 13 | 31 | 15 | 14*
COc1ccc(Cc2ccc(OC)c(N)c2)cc1N | 95 | 101 | 82 | 84 | 29*
Cc1nn(CC(O)CN2c3ccccc3Sc3ccccc32)c(C)c1Br (stereo not drawn) | 88 | 52 | 59 | 65 | 27*
Oc1ccc(C=Nc2ccc3ncccc3c2)c(O)c1 | 106 | 1.7* | 83 | 1.9* | 94
CC1=CC(C)(C)Nc2ccc(OC(=O)CN3C(=O)CCC3=O)cc21 | . | 1.5* | . | 1.0* | .
Cc1cccc(N(C(=O)C(F)(F)F)C(C(=O)NC2CCCCC2)c2cccs2)c1 (stereo not drawn) | . | 90 | . | 87 | .
O=C(Nc1nc2ccc(SC(F)F)cc2s1)c1ccc(NS(=O)(=O)c2ccc(F)c(F)c2)cc1 | . | 58 | . | 72 | .
CC(C)OC(=O)c1cccc(-c2ccc(C=O)o2)c1 | . | 99 | . | 97 | .
CCOC(=O)c1nn(-c2ccc3c(c2)OCO3)cc1O | 99 | 108 | 90 | 111 | 90
O=C(O)c1cc([N+](=O)[O-])c(N2CCCC2)c([N+](=O)[O-])c1 | . | 90 | . | 93 | .
Cc1ccc(NC(=O)CN2CCCCCC2)c(Br)c1 | 117 | 92 | 92 | 93 | 92
CN(C=O)CP(=O)(O)CN1CCCCC1 | 97 | 104 | 102 | 94 | 86
O=C(/C=C/c1ccco1)NC(=S)NNC(=O)c1ccco1 | 92 | 62 | 28* | 60 | 62
N#Cc1cc2ccccc2nc1SCC(=O)Nc1ccc(S(=O)(=O)N2CCCC2)cc1 | 88 | 68 | 76 | 61 | 53
CCOC(=O)c1c(C)[nH]c(C(=O)CN2C(=O)NC(C)(c3ccc(C)cc3)C2=O)c1C (stereo not drawn) | 107 | 51 | 97 | 59 | 39*
CCOC(=O)N1CCC(N2CCN(S(=O)(=O)c3ccc(C)cc3)CC2)CC1 | 94 | 100 | 92 | 91 | 29*
Cc1nn(-c2ccccc2)c2sc(C(=O)N(CC(=O)NC3CCCC3)Cc3ccco3)cc12 | 53 | 37 | 54 | 68 | 26*
Cc1c(CN(C)C)c2c(n1Cc1ccccc1)C(=O)c1ccccc1-2 | 75 | 37 | 62 | 48 | 38*
SMILES | Fibroblast inh | HCT116 PTEN-null | HUVEC inhibit | bCat KO growth | H69AR inhibit
Cc1nc2c3ccccc3nc(SCC(=O)N3CC(C)CC(C)C3)n2n1 (stereo not drawn) | 97 | 97 | 80 | 103 | 20*
COC(=O)CSC1=C(C#N)C(=O)NC(c2ccccc2)S1 (stereo not drawn) | 7.4* | 95 | 28* | 91 | 1.3*
CCOc1cccc(-c2csc(C3COc4ccccc4O3)n2)c1 (stereo not drawn) | . | 97 | . | 96 | .
CCC(=C(c1ccc(OC)cc1)c1ccc(OC)cc1)c1cn(CC(O)CN2CCN(C)CC2)c2ccccc12 (stereo not drawn) | 21* | 1.7* | 3.0* | 2.1* | 1.6*
COCCN1C(=O)c2ccccc2C(C(=O)N2CCN(c3ccccc3)CC2)C1c1ccc(F)cc1 (stereo not drawn) | 93 | 82 | 97 | 79 | 68
CS(=O)(=O)N(CC(=O)N1CCN(c2ccccc2)CC1)c1ccc(Cl)c(C(F)(F)F)c1 | 90 | 68 | 77 | 79 | 109
c1ccc(Nc2nc(N3CCCCC3)nc(N3CCCCC3)n2)cc1 | 92 | 86 | 87 | 81 | 91
N=c1c2c(-c3ccccc3)c(-c3ccccc3)oc2ncn1CCCN1CCOCC1 | 79 | 43 | 8.9* | 41 | 46
CCCC(=O)NC(C)C(c1cccs1)N1CCN(C)CC1 (stereo not drawn) | 100 | 101 | 90 | 95 | 97
CCOC(=O)c1nnn(CC(=O)N2N=C(c3ccc(Cl)cc3)CC2c2ccccc2)c1C(=O)OCC (stereo not drawn) | 68 | 72 | 75 | 67 | 19*
CN(C)CCCN(C(=O)c1sc2ccccc2c1Cl)c1nc2ccc(F)cc2s1 | . | 98 | . | 102 | .
O=C(O)CCc1nc2cccnc2n1Cc1ccccc1 | 96 | 96 | 101 | 95 | 73
Cc1ccsc1C(=O)OCC(=O)Nc1cccc(S(=O)(=O)N2CCOCC2)c1 | . | 92 | . | 92 | .
CCN(CC)S(=O)(=O)c1ccc(/C=C/C(=O)OCC(=O)Nc2ccc(S(N)(=O)=O)cc2)cc1 | . | 86 | . | 82 | .
O=C(COC(=O)Cc1ccc(Cl)cc1Cl)Nc1ccccc1OC(F)F | . | 90 | . | 86 | .
O=C(NN=C1c2ccccc2-c2ccccc21)c1cccc(Br)c1 | . | 5 | . | 22 | .
COc1cc(/C=C/C(=O)c2ccc(Cl)s2)cc(OC)c1O | . | 4 | . | 4.5* | .
CN=C(NC1CCCCC1)c1ccc(Cl)cc1 | . | 97 | . | 92 | .
CCCCc1nc2ccccc2c(=O)n1NC(=O)c1c(O)c2c(n(CC(C)C)c1=O)CCCC2 | 76 | 44 | 113 | 42 | 9.7*
Cc1ccc(-c2nn3c(-c4cccc(Cl)c4)nnc3s2)cc1 | 98 | . | 72 | . | 21*
COc1ccccc1NC(=O)C(=N\O)/C(C)=N/O | . | 106 | . | 96 | .
O=c1c(Cl)c(Cl)cnn1Cc1ccccc1Cl | . | 1.9* | . | 1.7* | .
Cc1ccc(-c2noc(CCC(=O)NC3CCCc4ccccc43)n2)cc1 (stereo not drawn) | 105 | 87 | 88 | 80 | 20*
COc1c(F)c(F)c(C(=O)Nc2ccc(N3CCN(Cc4ccccc4)CC3)cc2)c(F)c1F | 91 | 73 | 22* | 70 | 52
Cc1cc(C)c2ccc(N)nc2c1O | 9.4* | 5 | 76 | 3.8* | 14*
COC(=O)N/N=C/c1cn(Cc2c(Cl)cccc2Cl)c2ccccc12 | . | 80 | . | 79 | .
COCCNC(=O)CCSc1nc(-c2ccc(OC)cc2)cc(C(F)(F)F)n1 | 106 | 82 | 93 | 94 | 68
COc1ccc(NC(=O)COC(=O)c2c3c(nc4ccccc24)CCCC3)cc1Cl | . | 13 | . | 11 | .
